Test results from ChEMBL document CHEMBL1124035, “1-Amino-substituted 4-methyl-5H-pyrido[4,3-b]indoles (gamma-carbolines) as tricyclic analogues of ellipticines: a new class of antineoplastic agents” (1988).

Experiments:
[1] = tested on: Calf thymus DNA; test: Apparent DNA affinity constant; format: nucleic-acid assay; settings: Bos taurus
How it was run: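 Apparent DNA affinity constant was measured by competition with ethidium bromide. Buffer was 20 mM Na2HPO4/NaH2PO4, 0.1 M NaCl, 1 mM EDTA, pH 7.4, with calf thymus DNA at 10 μg/mL. Values are given in 10^6 M⁻¹.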

[2] = tested on: L1210; test: Ability to reduce the cell count to 50% in L1210 culture cells; format: functional; settings: Mus musculus, read-out: ID50 (the source's name)
How it was run: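 L1210 cells in exponential growth in RPMI 1640 with 2 mM glutamine, penicillin/streptomycin and 10% FCS, 37 °C, 5% CO2. Drugs dissolved in distilled water were added to cells at 0.8 × 10^5 cells/mL for 48 h, then cells were counted. ID50 is the concentration halving cell proliferation versus controls, from regression of dose-response data; mean of two independent experiments.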

[3] = tested on: Mus musculus; test: Antitumor activity against P388 leukemia in mice at a dose of 50 mg/kg administered intraperitoneally for 5 days; format: functional, organism-based; parameters: dose 50 mg/kg
How it was run: (§1)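 CDF1 hybrid male or female mice, 10 per group, were inoculated ip on day 0 with 10^6 viable P388 leukemia cells. Drug in distilled water was given ip (0.1 mL/10 g body weight) daily on days 1-5, with vehicle, 5-fluorouracil and BD 84 controls given the same way. T/C = median survival of treated/controls × 100; T/C > 128% counted as significant.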

[4] = tested on: Mus musculus; test: Antitumor activity against P388 leukemia in mice at a dose of 6 mg/kg administered intraperitoneally for 5 days; format: functional; settings: route intraperitoneal; how it was run: as §1
[5] = tested on: Mus musculus; test: Antitumor activity against P388 leukemia in mice at a dose of 12 mg/kg administered intraperitoneally for 5 days; format: functional; settings: route intraperitoneal
How it was run: (§2)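 CDF1 hybrid male or female mice, 10 per group, were inoculated ip with 10^6 viable P388 cells on day 0. Drugs in distilled water were given ip (0.1 mL/10 g body weight) daily D1-5. Vehicle, 5-fluorouracil and BD 84 were given the same way. T/C = median survival day of treated / controls × 100; T/C > 128% was significant; cures counted at D60.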

[6] = tested on: Mus musculus; test: Antitumor activity against P388 leukemia in mice at a dose of 24 mg/kg administered intraperitoneally for 5 days; format: functional; settings: route intraperitoneal; how it was run: as §1
[7] = tested on: Mus musculus; test: Antitumor activity against P388 leukemia in mice at a dose of 10 mg/kg administered intraperitoneally for 5 days; It is nontoxic at this dose; format: functional; settings: route intraperitoneal; how it was run: as §2
[8] = tested on: Mus musculus; test: Antitumor activity against P388 leukemia in mice at a dose of 2.5 mg/kg administered intraperitoneally for 5 days; format: functional; settings: route intraperitoneal; how it was run: as §2
[9] = tested on: Mus musculus; test: Antitumor activity against P388 leukemia in mice at a dose of 5 mg/kg administered intraperitoneally for 5 days; format: functional; settings: route intraperitoneal; how it was run: as §1
[10] = tested on: Mus musculus; test: Antitumor activity against P388 leukemia in mice at a dose of 40 mg/kg administered intraperitoneally for 5 days; format: functional; how it was run: as §1
[11] = tested on: Mus musculus; test: Antitumor activity against P388 leukemia in mice at a dose of 20 mg/kg administered intraperitoneally for 5 days; format: functional; settings: route intraperitoneal; how it was run: as §2
[12] = tested on: Mus musculus; test: Antitumor activity against P388 leukemia in mice at a dose of 10 mg/kg administered intraperitoneally for 5 days; format: functional; settings: route intraperitoneal; how it was run: as §2

K aff [1]	IC50 [2]	Compound	T/C [3]	T/C [4]	T/C [5]	T/C [6]	T/C [7]	T/C [8]	T/C [9]	T/C [10]	T/C [11]	T/C [12]
460000 M⁻¹	1.3 µM	CCN(CC)CCCCNc1ncc(C)c2c1c1cc(OC)ccc1n2C	–	–	–	–	–	–	–	–	–	–
150000 M⁻¹	1 µM	COc1ccc2c(c1)c1c(NCC(C)CN(C)C)ncc(C)c1n2C (stereo unspecified)	–	–	–	–	–	–	–	–	–	–
150000 M⁻¹	0.35 µM	Cc1cnc(NCCCN(C)C)c2c3ccccc3n(C)c12	Toxic	107%	114%	131%	–	–	–	–	–	–
70000 M⁻¹	11.2 µM	CN(C)CCCNc1[nH]ccc2nc3ccc(O)cc3c1-2	–	–	–	–	115%	111%	102%	–	–	–
360000 M⁻¹	0.13 µM	COc1ccc2c(c1)c1c(NCCCN(C)C)ncc(C)c1n2C	–	–	–	–	–	–	134%	Toxic	150%	160%
